TAAR1 ag: human TAAR1 agonism | CHO RD-HGA16 TAAR1, Fluo-8 calcium fluorescence; vehicle wells 0%, saturating PEA agonist 100% | activation, % at 3 µM | hit rate 0.99% among 360,000 | AID 624467;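 active = activation above the mean activation of all test compounds in the run plus 3 SD, cut at about 38% in these data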
Target sequence (Q96RJ0 whole entry, looked up): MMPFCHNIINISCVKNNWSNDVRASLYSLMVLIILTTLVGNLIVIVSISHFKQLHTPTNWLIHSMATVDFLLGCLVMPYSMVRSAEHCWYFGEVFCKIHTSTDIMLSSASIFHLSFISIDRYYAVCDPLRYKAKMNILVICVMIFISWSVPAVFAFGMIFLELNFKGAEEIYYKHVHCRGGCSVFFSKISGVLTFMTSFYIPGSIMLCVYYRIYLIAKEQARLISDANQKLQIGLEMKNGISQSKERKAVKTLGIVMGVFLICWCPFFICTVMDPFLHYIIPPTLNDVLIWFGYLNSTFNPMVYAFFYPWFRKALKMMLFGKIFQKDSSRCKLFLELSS
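Test system: RD-HGA16 (CHO) cells co-expressing Gα16 and hTAAR1 / Benchmarks: DMSO vehicle as 0%, PEA at EC100 as 100% / Repeats: no replicates (n 1) / Measure: % activation from peak over basal fluorescence ratio, DMSO-to-PEA scaled / Timing: 17-24 h plating, Fluo-8 75 min 37 °C, 30 min RT / Technique: kinetic Fluo-8 calcium fluorescence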
OXTR potentiator: potentiates the human oxytocin receptor response; P30559; CHO-OTR cells, Fluo-8 calcium fluorescence, potentiator mode; 0% = oxytocin EC15, 100% = EC100; activation, % at 3 µM; hit rate 0.061% among 320,000;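 active = activation above that plate's cutoff, the mean activation of tested compounds plus 3 SD, cut at about 6.6% in these data, passing the limit was not always enough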
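Dosing: Single dose, 3.0 µM nominal final compound concentration | Material: Human OTR in CHO cells | Technique: Kinetic Fluo-8 calcium fluorescence | Benchmarks: EC15 oxytocin alone as 0%, 75 nM oxytocin as 100% | Probe or stimulus: Oxytocin at about EC15, sub-maximal agonist stimulus | Incubation: Compound 6 min at room temperature before oxytocin, 100 s read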
OXTR ag: agonists of human oxytocin receptor; P30559; CHO-OTR cells, Fluo-8 calcium fluorescence; normalized: DMSO 0%, oxytocin 100%; activation, % at 3 µM; hit rate 0.32% among 320,000; AID 2435;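 active = activation above the mean of all tested compounds plus 3 SD, cutoff set per screening run, cut at about 20% in these data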;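 also: peak over basal fluorescence ratio from a 100 s FLIPR kinetic read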
TAAR1 antagonist: antagonists of human TAAR1; CHO RD-HGA16 TAAR1, Fluo-8 calcium fluorescence, antagonist; inhibition, % at 3 µM; hit rate 1.5% among 360,000; Q96RJ0;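 active = inhibition above a per-plate cutoff, the mean inhibition of test compounds on that plate plus 3 SD, cut at about 49% in these data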
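Test system: RD-HGA16 CHO cells with stable hTAAR1 and Gα16 / Probe or stimulus: EC80 β-phenethylamine stimulus / Times: seeding 17-24 h prior, 75-min 37 °C, 30-min RT dye loading / Detection: Fluo-8 calcium-sensitive fluorescence / Read-out basis: % inhibition scaled between DMSO and EC80 PEA controls / Repeats: singlicate, one well per test compound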
V1R ag counter: V1a receptor agonism, counter-screen for OXTR agonists; CHO-V1R cells, Fluo-8 calcium fluorescence, agonist mode; 0% DMSO, 100% 3 nM vasopressin; P37288; activation, % at 3 µM; hit rate 0.25% among 320,000;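 active = activation above the mean activation of all tested compounds plus 3 SD, per screening run, cut at about 20% in these data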;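 also: signal is peak over basal fluorescence ratio across a 100 second FLIPR read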
TAAR1 nonsel count: nonselective antagonism, TAAR1 counter-screen; inhibition, % at 3 µM; counterscreen cell line, calcium fluorescence, antagonist mode; hit rate 77% among 2,400; shares compounds with TAAR1 antagonist; AID 651780; in the data active = inhibition above about 22%;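 also: CHO-Ga16 host cells stimulated with ATP at an EC80 level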
TAAR1 ant conf: confirmation of human TAAR1 antagonists; TAAR1-expressing cells, fluorescence antagonist read-out; hit rate 40% among 2,400; shares compounds with TAAR1 antagonist; inhibition, % at 3 µM; in the data active = inhibition above about 49%;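 also: CHO-Ga16 host cells challenged with agonist PEA near its EC80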
Ga16 nonsel ag: nonselective Ga16 agonism, counter-screen | shares compounds with TAAR1 antagonist | hit rate 18% among 2,400 | activation, % at 3 µM | Ga16-expressing cells, calcium fluorescence, agonist counterscreen; in the data active = activation above about 12%
TAAR1 ag counter: TAAR1 agonism, antagonist counter-screen; shares compounds with TAAR1 antagonist; hTAAR1 cell line, fluorescence activation, agonist mode; activation, % at 3 µM; hit rate 2% among 2,400; AID 651955; in the data active = activation above about 37%;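 also: CHO cells stably expressing TAAR1 with calcium dye readout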
Of the large screens only hits and unclear results are named; the others gave an inactive call (follow-up assays come after a bar, where shown). Rows were chosen to be rich in hits. Some 2.3% of all compounds tested hit in one or more screens of this group.

CCCCNC(=O)C1(C)CCCCN1CC(=O)c1ccc(OC)cc1 (stereo not given)	none (no result: OXTR potentiator, OXTR ag, V1R ag counter)
COc1ccc(N(C)S(=O)(=O)c2cccc(C(=O)Nc3ccc(OC)nc3)c2)cc1	TAAR1 antagonist 62.0 | TAAR1 nonsel count 31.0 | TAAR1 ant conf inactive | Ga16 nonsel ag inactive | TAAR1 ag counter inactive
O=C(Nc1ccc(Cl)cc1)N1CCc2ccccc2C1	none
Cc1cccc(NC(=O)NC2CCCc3ccccc32)c1 (stereo not given)	none
Cc1ccccc1NC(=O)N(C)[C@H]1C[C@H]2c3[nH]c4c(-c5ccccc5)cccc4c3CCN2C(=O)[C@H]1[C@H](C)O	TAAR1 antagonist 57 (no result: OXTR potentiator, OXTR ag, V1R ag counter) | TAAR1 nonsel count 29 | TAAR1 ant conf inactive | Ga16 nonsel ag inactive | TAAR1 ag counter inactive
CCN1C(=S)N[C@@H](c2ccccc2)C(C(=O)OC)=C1C	none
Cc1ccc(O)c(N=NC2=C(O)CC(C)(C)CC2=O)c1	none
Cc1cc(Br)c(OCc2ccc(C(=O)N/N=C/c3ccc[nH]3)cc2)c(Br)c1	none (no result: TAAR1 ag, TAAR1 antagonist) | TAAR1 nonsel count inactive | Ga16 nonsel ag inactive
O=C(NCc1ccccc1)C1=C[C@@H](c2coc3ccccc3c2=O)C[C@@H](OCc2ccc(CO)cc2)O1	TAAR1 antagonist 52 | TAAR1 nonsel count inactive | TAAR1 ant conf inactive | Ga16 nonsel ag inactive | TAAR1 ag counter inactive
Cc1cc2oc(=O)cc(C)c2c(=O)o1	none
O=C(Nc1ccccc1N1CCOCC1)c1cc(-c2ccncc2)nc2ccccc12	TAAR1 antagonist 63 | TAAR1 nonsel count 27 | TAAR1 ant conf inactive | Ga16 nonsel ag inactive | TAAR1 ag counter inactive
CCOC(=O)C1=C(COC(=O)/C=C/c2cccc(OC)c2OC)NC(=O)NC1C (stereo not given)	TAAR1 antagonist 73 | TAAR1 nonsel count 25 | TAAR1 ant conf 52 | Ga16 nonsel ag 12 | TAAR1 ag counter inactive
CC(C)(C)OC(=O)NCCCC[C@H](NC(=O)c1nc[nH]c1C(=O)NCC(=O)OCc1ccccc1)C(=O)OC(C)(C)C	TAAR1 antagonist 55 | TAAR1 nonsel count 23 | TAAR1 ant conf inactive | Ga16 nonsel ag inactive | TAAR1 ag counter inactive
COc1ccc(-c2nc(SCC(=O)Nc3nccs3)c(-c3ccc(Cl)cc3)[nH]2)cc1	TAAR1 antagonist 68 | TAAR1 nonsel count 45 | TAAR1 ant conf 59 | Ga16 nonsel ag inactive | TAAR1 ag counter inactive
Cc1nn(-c2ccccn2)c2nc(-c3cccs3)cc(C(=O)NCc3ccco3)c12	TAAR1 antagonist 60.2 | TAAR1 nonsel count 31.8 | TAAR1 ant conf 48.8 | Ga16 nonsel ag inactive | TAAR1 ag counter inactive
Cc1ccc(OCCN2C(=O)C(=O)c3cc(C)ccc32)cc1	none
Cc1ccc(C)c(N2CCN(C(=O)c3ccc(CS(=O)(=O)c4ccccc4C)o3)CC2)c1	TAAR1 antagonist 64 | TAAR1 nonsel count 37 | TAAR1 ant conf 51 | Ga16 nonsel ag inactive | TAAR1 ag counter inactive
Cc1cccc(-n2c(SCC(N)=O)nnc2-c2ccccn2)c1C	none
O=C(COC(=O)c1cccc(N2C(=O)C3CC=CCC3C2=O)c1)c1ccccc1 (stereo not given)	TAAR1 antagonist 55 | TAAR1 nonsel count inactive | TAAR1 ant conf inactive | Ga16 nonsel ag inactive | TAAR1 ag counter inactive
CC(Oc1ccc2c(-c3ccccc3)cc(=O)oc2c1)C(=O)N1CCOCC1 (stereo not given)	none
COC(=O)C1=NN(C(=O)c2ccccc2)C(O)(c2ccc([N+](=O)[O-])cc2)C1 (stereo not given)	none (no result: OXTR potentiator, OXTR ag, V1R ag counter)
